hK5 inh: blocks human kallikrein 5 protease activity. Q9Y337. recombinant hK5, fluorogenic AMC substrate cleavage. inhibition, % at 5 µM. 210,000 tested, 0.59% active. AID 873;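 active = inhibition of 40% or more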
Target sequence (Q9Y337 67-293 limits assumed): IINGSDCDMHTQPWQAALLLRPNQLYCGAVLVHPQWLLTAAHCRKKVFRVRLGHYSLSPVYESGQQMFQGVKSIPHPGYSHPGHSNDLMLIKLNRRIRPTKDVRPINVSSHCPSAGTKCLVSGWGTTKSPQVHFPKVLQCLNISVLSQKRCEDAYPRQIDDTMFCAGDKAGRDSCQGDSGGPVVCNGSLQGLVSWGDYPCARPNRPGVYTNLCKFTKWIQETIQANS
Furin inhibitor: human furin inhibition; P09958; purified furin, fluorogenic substrate cleavage; inhibition, % at 20 µM or 30 µM; 220,000 tested, 0.061% active; AID 463115; in the data active = inhibition above about 25%
FXIa inh: blocks human coagulation factor XIa protease activity; 220,000 tested, 0.14% active; P03951; purified FXIa, Boc-Glu-Ala-Arg-AMC fluorogenic substrate; inhibition, % at 5 µM;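 active = inhibition of at least 40%; inactive = inhibition below 40%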;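 also: fluorescence of freed AMC excited at 355 nm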
thrombin 1536: blocks human thrombin protease activity. P00734. inhibition, % at 5 µM. alpha-thrombin, Boc-VPR-AMC fluorogenic substrate cleavage. 220,000 tested, 0.26% active. AID 1046;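 active = inhibition at or above 40%; inactive = inhibition below 40%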
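System: human alpha-thrombin protein; Compound dosing: one concentration per compound, 5 µM, with 0.2% DMSO; Timing: reaction at room temperature; Technique: AMC fluorescence, 355/460 nm; Controls: enzyme without compound as high, wells lacking enzyme as low.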
FXIIa inh: factor XIIa (human) inhibition; P00748; purified FXIIa, Boc-QGR-AMC fluorogenic substrate, 2 h; inhibition, % at 5 µM; 220,000 tested, 0.3% active; AID 800; in the data active = inhibition above about 40%
Numbers stand for hits; 0 = inactive; - = not tested or not shown. Compounds with a hit are over-represented: about 1.1% of the library has one in this group of screens.

SMILES	hK5 inh	Furin inhibitor	FXIa inh	thrombin 1536	FXIIa inh
C=CCOC(=O)C1=C(C)NC(=S)NC1c1cccs1 (stereo not given)	0	0	0	0	0
O=c1c2ccccc2c2c(O)nc(-c3ccccc3)n2n1Cc1ccccc1	0	0	0	0	0
O=C(NCc1ccccc1)c1ccc(CS(=O)(=O)c2ccccc2)o1	0	0	0	0	0
COCCNc1nnc(SCC(=O)NNC(=O)c2ccccc2)s1	0	0	0	0	0
Brc1ccccc1/C=N/Nc1ccc2ccccc2n1	0	0	0	0	0
CC1CCN(c2ccc(NC(=O)c3cccnc3)cc2)CC1	0	25.3	0	0	0
CCC(=O)N/C(=N/c1nc(C)cc(C)n1)Nc1ccc(OC)cc1	0	0	0	51	0
COc1cccc(NC(=O)Nc2cccnc2)c1	71	0	0	0	40
CC(=O)c1ccc(N2CCN(S(=O)(=O)c3cccc(S(=O)(=O)N4CCOCC4)c3)CC2)cc1	90	0	0	0	47
COc1ccc(-c2nc(SC)n(C(=O)c3ccco3)n2)cc1	0	0	0	80	0
CNc1oc(-c2ccc(Cl)cc2)nc1P(=O)(c1ccccc1)c1ccccc1	0	0	0	0	0
O=C(Nc1nc(-c2ccncc2)cs1)c1ccco1	0	0	0	0	0
CC(=O)NC1=NN(C(C)=O)C(c2ccco2)S1 (stereo not given)	0	0	0	0	0
Cc1ccc(NC(=O)CN(c2cc(C)cc(C)c2)S(=O)(=O)c2c(C)noc2C)nc1	40.4	0	0	0	0
O=C1/C(=C/c2ccncc2)SC(=S)N1Nc1ccccc1	0	0	0	0	0
Cc1ccc(C(=O)NC(=S)Nc2ccc(S(=O)(=O)N(C)c3ccccc3)cc2)cc1	0	0	0	0	0
O=C(COc1ccc2oc(-c3ccco3)cc(=O)c2c1)N1CCCCC1	0	0	0	0	0
O=C(NC1CCCCC1)C1CCN(c2nnnn2-c2ccccc2)CC1	0	0	0	82	0
COc1ccc(C2=NN(C(=O)CCCC(=O)O)C(c3cn(-c4ccccc4)nc3-c3ccccc3)C2)cc1 (stereo not given)	0	0	0	0	40.1
Cc1cccc(C(=O)NNC2=CC(=O)CC(C)(C)C2)c1O	0	0	0	0	0
CC1(C)OC(=CC=Nc2ccc(Cl)cc2)OC1(C)C	0	0	0	0	45
CCOC(=O)CSC1=C(C#N)C(c2ccc(Cl)cc2)CC(=O)N1 (stereo not given)	45	0	0	0	0
CC(C)N(C(=O)COC(=O)c1cncc(Br)c1)C(C)C	0	0	0	0	0
Cc1cc(C)n(S(=O)(=O)c2cc(C)c(C)cc2C)n1	0	0	0	0	0
O=[N+]([O-])c1ccc(N2CCCCC2)cc1	40	0	0	0	0
SMILES	hK5 inh	Furin inhibitor	FXIa inh	thrombin 1536	FXIIa inh
CC1(C)CC(=O)C(C=Nc2ccc(Cl)cn2)=C(O)C1	0	53	0	0	0
CC1=NN(C(C#N)c2ccc([N+](=O)[O-])cc2)C(C)(C)C1 (stereo not given)	57.0	0	49.9	0	0
O=C(Nc1ccc(F)cc1)c1ccccc1F	0	0	0	0	0
CCn1c(SCC(=O)c2ccccc2)nnc1-c1cnccn1	42.8	0	0	0	0
Cn1c(SCC(=O)N2CCCC2)nc2cccnc21	0	0	0	0	0
O=C(Nc1ccc(SC(F)F)cc1)c1ccccc1F	42.7	0	0	0	0
Cc1ccc(S(=O)(=O)N2CCN(Cc3ccccc3C(F)(F)F)CC2)cc1	0	0	0	0	0
O=C(CCl)Nc1ccccc1C(=O)Nc1ccc2c(c1)OCO2	42	0	0	0	0
O=C(NCCc1ccccc1)c1cc(=O)c2ccccc2o1	47.0	0	0	0	52.0
O=C(Nc1ccc(N2CCCCC2)c(Cl)c1)c1ccc(N2CCOCC2)c([N+](=O)[O-])c1	45	0	0	0	0
CCC1CCC2(CC1)NNC(=S)NN2	0	0	0	0	0
CCOC(=O)CNC(=O)Nc1cccc(Cl)c1C	0	0	0	0	0
Cc1ccc(NC(=O)NCc2ccc3c(c2)OCO3)cc1	0	0	0	0	75
N#CCCn1nc(-c2ccc([N+](=O)[O-])cc2)cc1Nc1ccccc1NC(=O)C(F)(F)F	0	0	0	0	0
NC(=O)C1(N2CCCCC2)CCN(C(=O)CSc2nc3ccccc3s2)CC1	59.5	0	0	0	0
COc1ccc(C2CC(c3ccccc3)=NN2C(=O)CN2CCN(Cc3ccccc3)CC2)cc1 (stereo not given)	0	0	0	84.8	0
Cc1[nH]c(=O)[nH]c(=O)c1/C=N/NC(=O)[C@@H](NC(=O)OC(C)(C)C)C(C)C	0	0	0	0	0
O=C(CN1CCOCC1)N1CCc2ccccc2C(c2ccccc2)C1 (stereo not given)	73	0	0	0	0
C=CCn1c(Cc2cccs2)nnc1SCC(=O)Nc1ccc(OC)c(OC)c1	0	0	0	0	0
Cc1ccc(OC(F)F)c(NC(=O)Nc2cccc(C(F)(F)F)c2)c1	56	0	0	0	0
CC(=O)NN1C(=O)/C(=C\c2ccccc2)SC1=S	89	0	0	0	0
Cc1ccc2c(CN3CCN(Cc4ccc5c(c4)OCO5)CC3)cc(=O)oc2c1C	0	0	46	0	0
COc1ccc(-n2ncc3c(NCc4ccccn4)ncnc32)cc1	0	0	0	0	44
CCOC(=O)c1cnc2c(ccc3ccccc32)c1NCCO	0	0	0	0	0
O=C(NCc1ccco1)c1ccc(C(=O)NCc2ccco2)s1	0	0	0	0	0
SMILES	hK5 inh	Furin inhibitor	FXIa inh	thrombin 1536	FXIIa inh
CC(C)c1ccc(NC(=S)Nc2ccc3cn[nH]c3c2)cc1	0	0	0	42	0
O=C(CC1CC2CCC1C2)Nc1nc(-c2ccccn2)cs1 (stereo not given)	86.9	0	0	0	0
Nc1nc(CSC(=S)N2CCCCC2)nc(Nc2ccccc2)n1	67	0	0	0	0
Cc1cccc(NC(=O)Nc2ccc3c(c2)N(C)C(=O)CS3)n1	58	0	0	0	0
O=[N+]([O-])c1ccc(CN2C=NS(=O)(=O)c3ccccc32)cc1	0	0	0	0	0
O=S1(=O)CC2N=C(N(Cc3c(F)cccc3Cl)c3ccccc3F)SC2C1 (stereo not given)	0	0	0	0	0
COCCNc1nnc(SCC(=O)c2c[nH]c3ccccc23)s1	0	0	0	101	0
CCOc1ccc(S(=O)(=O)N(C)c2ccc(OCC(=O)NCC3CCCO3)cc2)cc1 (stereo not given)	0	0	0	0	0
Cc1[nH]c(=O)[nH]c(=O)c1/C=N/NC(=O)[C@H](C)N	52	0	0	0	0
